# Source: PubChem
# BB579 growth dn: growth inhibitors of yeast BB579 in restrictive medium, primary screen, yeast lifespan-shortening project, S. cerevisiae. OD615, 48 h. inhibition, % at 10 µM. actives 0.51% (n = 140,000);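 active = inhibition above a set limit, 3 SD over the mean compound inhibition, cut at about 44% in these data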
#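 test system = yeast BB579 (DeaD) | buffer or medium = restrictive CSMM-D medium | doses = single compound dose of 10 µM, 0.25% DMSO final | times = 4 h preincubation and 48 h exposure at 30 °C | technique = culture absorbance at 615 nm | benchmarks = amphotericin B 10 µg/mL, positive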
# TNAP inh no acc: human TNAP enzyme inhibitors, primary screen, biochemical, luminescent, no phosphate acceptor, uHTS; AID 1012, 2008; purified TNAP, CDP-star luminescence, 30 min; Alkaline phosphatase, tissue-nonspecific isozyme (Homo sapiens), P05186; inhibition, % at 20 µM; actives 0.26% (n = 200,000);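 active = tissue-nonspecific alkaline phosphatase inhibition above about 50% at 20 µM in the single-dose screen, limit read from the data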
# Target sequence (P05186 whole entry, looked up): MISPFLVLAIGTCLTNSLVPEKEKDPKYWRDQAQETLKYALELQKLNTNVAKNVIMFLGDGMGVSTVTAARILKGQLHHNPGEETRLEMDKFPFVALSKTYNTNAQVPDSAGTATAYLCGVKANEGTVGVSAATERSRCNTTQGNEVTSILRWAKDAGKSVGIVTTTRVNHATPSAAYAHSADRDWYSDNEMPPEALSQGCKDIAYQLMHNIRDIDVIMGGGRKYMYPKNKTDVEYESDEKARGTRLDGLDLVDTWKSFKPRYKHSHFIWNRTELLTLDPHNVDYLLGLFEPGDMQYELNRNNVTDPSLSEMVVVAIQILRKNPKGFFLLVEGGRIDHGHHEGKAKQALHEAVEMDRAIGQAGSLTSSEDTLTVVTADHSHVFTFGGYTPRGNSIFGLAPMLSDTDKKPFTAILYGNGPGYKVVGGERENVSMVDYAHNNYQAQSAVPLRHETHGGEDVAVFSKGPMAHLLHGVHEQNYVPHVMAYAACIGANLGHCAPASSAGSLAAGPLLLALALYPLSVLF
# Yeast lifespan up: compounds extending yeast replicative lifespan, primary screen, S. cerevisiae, OD615 | S. cerevisiae growth with nicotinamide; deaD strain in restrictive glucose medium | inhibition of the nicotinamide effect, % at 10 µM | actives 0.68% (n = 130,000) | AID 775, 2007;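 active = inhibition above a set limit, placed 3 SD over the median of all compounds, cut at about 26% in these data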
#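 assay system = DeaD-strain S. cerevisiae | buffer or medium = restrictive glucose medium | reagent = 1.5 mM nicotinamide | compound = 10 µM single point, 0.25% DMSO | incubation = 48 h compound exposure at 30 °C, humidified | signal = OD615 measurement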
# RAM network inh: inhibitors of the yeast RAM network, primary screen, dse1pr::URA3 reporter, 5-FOA selection; S. cerevisiae dse1pr::URA3 reporter, 5-FOA growth OD615, 2 d; analog-sensitive cbk1-as2 kinase mutant strain; actives 1.8% (n = 190,000); AID 868, 2007; inhibition, % at 50 µM;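 active = inhibition above a set limit, 3 SD over mean compound inhibition, cut at about 8.4% in these data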;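 also: inhibition rescues growth on 5-FOA so higher OD means more RAM inhibition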
# TNAP inh hi DEA: human TNAP enzyme inhibitors, primary screen, biochemical, luminescent, high phosphate acceptor level, uHTS. inhibition, % at 20 µM. AID 1135, 2008. actives 0.03% (n = 200,000). purified TNAP, CDP-star luminescence, 1 M DEA. Alkaline phosphatase, tissue-nonspecific isozyme (Homo sapiens), P05186;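 active = over 50% inhibition of tissue-nonspecific alkaline phosphatase at 20 µM in the single-dose screen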
# TNAP act hi DEA: TNAP activators at high phosphate acceptor level, primary screen, biochemical, luminescence, uHTS. purified TNAP, CDP-star luminescence, 1 M DEA, 30 min; hits give high values; 0 = EDTA background, 1 = DMSO-only activity. Alkaline phosphatase, tissue-nonspecific isozyme (Homo sapiens), P05186. activation factor at 20 µM. 200,000 tested, under 10 active;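 active = activation factor at least 2 at 20 µM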
#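 Dosing: 20 µM single point. System: human TNAP. Amount: TNAP 1/800 final. Incubation: 30 min, room temperature. Read-out: TNAP activation factor scaled between EDTA and DMSO control wells. Signal: luminescence from CDP-star hydrolysis. Medium: 1 M DEA, pH 9.8, Mg2+, Zn2+. Control set: EDTA negative control, DMSO positive control.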
# RAM 5-FOA: 5-FOA growth of efflux-deficient control yeast, dose response, counter-screen for RAM network inhibitor project, S. cerevisiae, OD615; shares compounds with RAM network inh; 1,200 tested, under 10 active; max inhibition, %; S. cerevisiae efflux-deficient reporter strain, 5-FOA growth OD615, 2 days; AID 1305, 2008; call rule not given here
# Numbers stand for hits; i = inactive; nt = no result given. Sampled rows, rich in hits. Any-hit rate of the full collection: about 2.8%.
SMILES,BB579 growth dn,TNAP inh no acc,Yeast lifespan up,RAM network inh,TNAP inh hi DEA,TNAP act hi DEA,RAM 5-FOA
O=C(O)C1C(c2ccccc2)C(C(=O)OCCCO)C1c1ccccc1 (stereo unspecified),i,i,i,i,i,i,nt
O=C(CSCC(=O)Nc1ccc2ccccc2c1)NCc1ccccc1,i,i,i,i,i,i,nt
C=CCNC(=O)/C(C#N)=C/c1ccc(OS(=O)(=O)c2ccc(C)cc2)c(OC)c1,i,i,i,15,i,i,i
CSc1ncc(CN2CCc3c([nH]c4ccccc34)C2c2cccc(O)c2)cn1 (stereo unspecified),nt,i,nt,i,i,i,nt
CCOC(=O)/C(=C/c1ccc(N2CCC(c3ccccc3)=N2)cc1)C(C)=O,i,i,i,20,i,i,i
CCCCCCCCNC(=O)c1cccnc1SCC(=O)Nc1ccccc1OC,i,i,i,12,i,i,i
COC(=O)c1ccc(Cl)cc1NC(=O)/C=C/c1ccc(C)o1,i,i,i,13,i,i,i
CCOC(=O)c1oc2ccccc2c1CSc1nnnn1-c1ccc(OC)cc1,i,i,i,i,i,i,nt
CCCCc1ccc(-c2csc(/C(C#N)=C\c3ccc(C)o3)n2)cc1,i,i,i,14,i,i,i
COC(=O)c1ccc(OC)c(CSc2nnc(-c3ccc(C(C)(C)C)cc3)o2)c1,i,i,i,14,i,i,i
O=S(=O)(Nc1nc2ccccc2nc1Nc1ccc(N2CCOCC2)cc1)c1cc(Cl)ccc1Cl,i,i,i,i,i,i,nt
Cn1c(=O)cc(OCCCC(=O)NCc2ccc(F)cc2Cl)c2ccccc21,nt,i,nt,16,i,i,i
CCOC(=O)c1c(NC(=O)CN2CCCc3ccccc32)sc(C)c1CC,i,i,i,15,i,i,i
O=C(O)[C@H](Cc1ccccc1)NC(=O)C(c1ccccc1)(c1ccccc1)c1ccccc1,nt,i,nt,i,i,i,nt
Cc1sc2nc(COC(=O)c3cccc(S(=O)(=O)N(C)c4ccccc4)c3)[nH]c(=O)c2c1C,nt,i,nt,i,i,i,nt
O=C(COC(=O)c1ccccc1)NCc1ccco1,i,i,i,i,i,i,nt
Clc1ccc(-c2nnc(CSc3nnc(-c4cccs4)o3)o2)cc1,i,i,i,13,i,i,i
COc1ccc(C(=O)CSc2nc(C(C)(C)C)nc3ccccc23)cc1,nt,i,nt,13,i,i,i
Cc1ccc(C(=O)C(OC(=O)CCC(=O)Nc2cccc(C)c2)c2ccccc2)cc1 (stereo unspecified),i,i,i,13,i,i,i
Brc1ccc(CSc2nnc(Cc3c[nH]c4ccccc34)o2)cc1,i,i,i,13,i,i,i
COc1cccc(/C=C(/C(=O)OCC(=O)NC2CCCCCCC2)c2ccccc2)c1,i,i,i,13,i,i,i
COc1cccc(C(=O)NN2C(=O)C3C4C=CC(O4)C3C2=O)c1 (stereo unspecified),i,i,i,i,i,i,nt
Cc1cc(SC(C)C(=O)Nc2ncc(Cl)cc2Cl)nc2ccccc12 (stereo unspecified),i,i,i,12,i,i,i
CCN(CC(O)CON=C1c2ccccc2-c2ccccc21)S(=O)(=O)c1ccc(Cl)cc1 (stereo unspecified),i,i,i,20,i,i,i
N#Cc1nc(-c2ccc(OCc3ccccc3)cc2)oc1NCc1ccco1,i,i,i,16,i,i,i
SMILES,BB579 growth dn,TNAP inh no acc,Yeast lifespan up,RAM network inh,TNAP inh hi DEA,TNAP act hi DEA,RAM 5-FOA
COc1ccc(C)cc1S(=O)(=O)N(CC(=O)NCc1ccc(Cl)cc1)Cc1ccccc1,i,i,i,12,i,i,i
O=C(Nc1nccs1)c1ccc(S(=O)(=O)N2CCOCC2)cc1,nt,i,nt,i,i,i,nt
O=C(CC(c1ccccc1)(c1ccccc1)c1ccccc1)N[C@@H](Cc1ccccc1)C(=O)O,nt,i,nt,13,i,i,i
C=CCn1c(SCc2csc(C)n2)nc2sc3c(c2c1=O)CCC(C)C3 (stereo unspecified),i,i,nt,15,i,i,i
CC(=O)c1cccc(NC(=O)N2CCC(NC(=O)C34CC5CC(CC(C5)C3)C4)CC2)c1,nt,i,nt,i,i,i,nt
CCOC(=O)c1cnn(CCOC(=O)c2ccccc2)c1NC(=O)c1ccccc1,i,i,i,i,i,i,nt
COc1cc(/C=N/OCC(=O)Nc2cc(C)cc(C)c2)ccc1OCc1ccc(Cl)cc1,i,i,i,i,i,i,nt
O=S(=O)(NNc1ccc(Cl)nn1)c1ccc(F)cc1,i,i,i,i,i,i,nt
CNC(=O)COC(=O)COc1ccc2c(C)cc(=O)oc2c1,nt,i,nt,i,i,i,nt
Cc1cc(C(F)(F)F)n2nc(-c3cnn(C)c3C(F)(F)F)c(Br)c2n1,nt,i,nt,i,i,i,nt
COc1cccc(C(=O)NN2c3ccccc3CCc3ccccc32)c1,i,i,i,13,i,i,i
N#Cc1nc(COc2cccc(Cl)c2)oc1N1CCN(c2ccccc2)CC1,i,i,i,16,i,i,i
COc1ccc(CCNC(=O)COc2ccc(-c3ccc(C#N)cc3)cc2)cc1,i,i,i,i,i,i,nt
COc1cccc(/C=N/n2nnnc2N)c1OCc1ccccc1Cl,i,i,nt,i,i,i,nt
Cc1cc(C(F)(F)F)c(C#N)c(N2CCOCC2)n1,i,i,i,i,i,i,nt
Clc1ccc(-c2ccc(SCc3ccccn3)nn2)cc1,i,i,i,i,i,i,nt
C=CCNC(=O)NC(=O)CSc1nnc(C(F)(F)F)n1C,nt,i,nt,i,i,i,nt
CCOC(=O)C1CCN(S(=O)(=O)c2ccc(C(C)=O)cc2)CC1,i,i,nt,i,i,i,nt
CCN(CC(O)CON=C1c2ccccc2-c2ccccc21)S(=O)(=O)c1ccc(C)cc1 (stereo unspecified),i,i,i,15,i,i,i
